≈ marks a conversion by molar mass, not a printed value.
Tests used:
Klebsiella aerogenes [1] = assay: Antimicrobial activity against Enterobacter aerogenes MTCC 111 assessed as absence of visible growth after 48 to 72 hrs; type: functional
Shigella flexneri [2] = assay: Antimicrobial activity against Shigella flexneri MTCC 1457 assessed as absence of visible growth after 24 hrs
Klebsiella aerogenes [3] = assay: Antimicrobial activity against Enterobacter aerogenes MTCC 111 assessed as zone of inhibition at 1 mg/disc after 24 hrs incubation by disc diffusion assay; type: functional
Method in brief: (§1)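 Inocula grown in Mueller Hinton broth for 24 h at 37 °C and swabbed onto Mueller Hinton agar. Discs carried 1 mg compound each and stood 30 min at room temperature before 24 h incubation at 37 °C. Solvent as negative control. Inhibition zones recorded in mm; experiment done twice.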

Staphylococcus aureus [4] = assay: Antimicrobial activity against methicillin-resistant Staphylococcus aureus assessed as absence of visible growth after 48 to 72 hrs; type: functional
Method in brief: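 Broth two-fold serial dilution in 96-well plates, 1000 to 7.81 µg/mL, compound dissolved in DMSO (2%). Inoculum grown in Mueller Hinton broth 24 h at 37°C. Streptomycin positive control. 5 µl of tested broth plated on MHA; MIC is the lowest concentration inhibiting visible growth on agar.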

A549 [5] = assay: Anticancer activity against human A549 cells assessed as cell growth inhibition at 20 ug/ml by MTT assay; type: functional; settings: read-out: GI
Method in brief: (§2)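 A549 cells kept in DMEM with 10% FBS, 2 mM L-glutamine, penicillin/streptomycin, pH 7.2. Seeded at 5000 cells/well in medium with compound at 5–50 µg/mL. Grown at 37 °C, 5% CO2. Medium then replaced by 1 mg/mL MTT for 4 h and formazan dissolved in DMSO. Absorbance read at 540 nm; three replicate experiments.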

Proteus vulgaris [6] = assay: Antimicrobial activity against Proteus vulgaris MTCC 1771 assessed as absence of visible growth after 48 to 72 hrs; type: functional
Klebsiella pneumoniae [7] = assay: Antimicrobial activity against Klebsiella pneumonia MTCC 109 assessed as absence of visible growth after 48 to 72 hrs; type: functional
A549 [8] = assay: Anticancer activity against human A549 cells assessed as cell growth inhibition at 10 ug/ml by MTT assay; type: functional; settings: read-out: GI; method in brief: as §2
[9] = tested on: Staphylococcus epidermidis; assay: Antimicrobial activity against Staphylococcus epidermidis MTCC 3615 assessed as absence of visible growth after 48 to 72 hrs; type: functional
Salmonella typhimurium [10] = assay: Antimicrobial activity against Salmonella typhimurium MTCC 1251 assessed as zone of inhibition at 1 mg/disc after 24 hrs incubation by disc diffusion assay; type: functional, Salmonella enterica subsp. enterica serovar Typhimurium; method in brief: as §1
Proteus vulgaris [11] = assay: Antimicrobial activity against Proteus vulgaris MTCC 1771 assessed as zone of inhibition at 1 mg/disc after 24 hrs incubation by disc diffusion assay; type: functional; method in brief: as §1
Staphylococcus aureus [12] = assay: Antimicrobial activity against Staphylococcus aureus MTCC 96 assessed as absence of visible growth after 48 to 72 hrs; type: functional
Staphylococcus aureus [13] = assay: Antimicrobial activity against methicillin-resistant Staphylococcus aureus assessed as zone of inhibition at 1 mg/disc after 24 hrs incubation by disc diffusion assay; type: functional
Method in brief: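 Inoculum grown in Mueller Hinton broth 24 h at 37°C, swabbed onto Mueller Hinton agar and dried 10 min. Discs loaded at 1 mg/disc, then 30 min at room temperature for diffusion. Plates incubated 24 h at 37°C. Solvent negative control; streptomycin positive control. Zone of inhibition read in mm; experiment done twice.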

A549 [14] = assay: Anticancer activity against human A549 cells assessed as cell growth inhibition at 40 ug/ml by MTT assay; type: functional; settings: read-out: GI; method in brief: as §2
Micrococcus luteus [15] = assay: Antimicrobial activity against Micrococcus luteus MTCC 106 assessed as absence of visible growth after 48 to 72 hrs; type: functional
Malassezia pachydermatis = assay: Antifungal activity against Malassezia pachydermatis assessed as zone of inhibition at 1 mg/disc after 48 hrs incubation by disc diffusion assay; type: functional
Method in brief: (§3)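 Disc diffusion on Mueller Hinton agar with swabbed cultures, 1 mg compound per disc. Discs stood 30 min at room temperature for diffusion, then plates incubated 48 h at 28 °C. Solvent as negative control. Yeast pre-grown in Sabouraud dextrose broth at 28 °C for 48-72 h; filamentous fungal spores came from SDA slants grown 10 days at 28 °C. Zone diameters in mm; run twice.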

Candida albicans = assay: Antifungal activity against Candida albicans MTCC 227 assessed as zone of inhibition at 1 mg/disc after 48 hrs incubation by disc diffusion assay; type: functional; method in brief: as §3
Micrococcus luteus [16] = assay: Antimicrobial activity against Micrococcus luteus MTCC 106 assessed as zone of inhibition at 1 mg/disc after 24 hrs incubation by disc diffusion assay; type: functional; method in brief: as §1
Klebsiella pneumoniae [17] = assay: Antimicrobial activity against Klebsiella pneumonia MTCC 109 assessed as zone of inhibition at 1 mg/disc after 24 hrs incubation by disc diffusion assay; type: functional; method in brief: as §1
Salmonella typhimurium [18] = assay: Antimicrobial activity against Salmonella typhimurium MTCC 1251 assessed as absence of visible growth after 48 to 72 hrs; type: functional, Salmonella enterica subsp. enterica serovar Typhimurium; settings: Salmonella enterica
A549 [19] = assay: Anticancer activity against human A549 cells assessed as cell growth inhibition at 5 ug/ml by MTT assay; type: functional; settings: read-out: GI; method in brief: as §2
Staphylococcus aureus [20] = assay: Antimicrobial activity against Staphylococcus aureus MTCC 96 assessed as zone of inhibition at 1 mg/disc after 24 hrs incubation by disc diffusion assay; type: functional; method in brief: as §1
Shigella flexneri [21] = assay: Antimicrobial activity against Shigella flexneri MTCC 1457 assessed as zone of inhibition at 1 mg/disc after 24 hrs incubation by disc diffusion assay; type: functional; method in brief: as §1
[22] = tested on: Staphylococcus epidermidis; assay: Antimicrobial activity against Staphylococcus epidermidis MTCC 3615 assessed as zone of inhibition at 1 mg/disc after 24 hrs incubation by disc diffusion assay; type: functional; method in brief: as §1
A549 [23] = assay: Anticancer activity against human A549 cells assessed as cell growth inhibition at 30 ug/ml by MTT assay; type: functional; settings: read-out: GI; method in brief: as §2
A549 [24] = assay: Anticancer activity against human A549 cells assessed as cell growth inhibition at 50 ug/ml by MTT assay; type: functional; settings: read-out: GI; method in brief: as §2
[25] = tested on: Staphylococcus epidermidis; assay: Antimicrobial activity against Staphylococcus epidermidis MTCC 3615 assessed as absence of visible growth after 24 hrs
Klebsiella pneumoniae [26] = assay: Antimicrobial activity against Klebsiella pneumonia MTCC 109 assessed as absence of visible growth after 24 hrs
Shigella flexneri [27] = assay: Antimicrobial activity against Shigella flexneri MTCC 1457 assessed as absence of visible growth after 48 to 72 hrs; type: functional

N#CC1=C(N)[C@]2(C(=O)Nc3ccccc32)[C@@H](c2cccs2)[C@@H]2CCCC=C12
MIC (Klebsiella aerogenes [1]): 125 µg/mL (≈ 335 µM) | MIC (Shigella flexneri [2]): 62.5 µg/mL (≈ 167 µM) | inhibition zone (IZ) (Klebsiella aerogenes [3]): 17 mm | MIC (Staphylococcus aureus [4]): 62.5 µg/mL (≈ 167 µM) | inhibition of growth at 20 µg/mL (A549 [5]): 62.4% | MIC (Proteus vulgaris [6]): 62.5 µg/mL (≈ 167 µM) | MIC (Klebsiella pneumoniae [7]): 125 µg/mL (≈ 335 µM) | inhibition of growth at 10 µg/mL (A549 [8]): 45.8% | MIC [9]: 125 µg/mL (≈ 335 µM) | inhibition zone (IZ) (Salmonella typhimurium [10]): 15 mm | inhibition zone (IZ) (Proteus vulgaris [11]): 23 mm | MIC (Staphylococcus aureus [12]): 250 µg/mL (≈ 669 µM) | inhibition zone (IZ) (Staphylococcus aureus [13]): 21 mm | inhibition of growth at 40 µg/mL (A549 [14]): 75.9% | MIC (Micrococcus luteus [15]): 250 µg/mL (≈ 669 µM) | inhibition zone (IZ) (Malassezia pachydermatis): 12 mm | inhibition zone (IZ) (Candida albicans): 10 mm | inhibition zone (IZ) (Micrococcus luteus [16]): 15 mm | inhibition zone (IZ) (Klebsiella pneumoniae [17]): 16 mm | MIC (Salmonella typhimurium [18]): 250 µg/mL (≈ 669 µM) | inhibition of growth at 5 µg/mL (A549 [19]): 25.7% | inhibition zone (IZ) (Staphylococcus aureus [20]): 13 mm | inhibition zone (IZ) (Shigella flexneri [21]): 25 mm | inhibition zone (IZ) [22]: 19 mm | inhibition of growth at 30 µg/mL (A549 [23]): 67.8% | inhibition of growth at 50 µg/mL (A549 [24]): 83.9%

Cc1ccc([C@H]2[C@@H]3CCCCC=C3C(C#N)=C(N)C23C(=O)c2ccccc2C3=O)cc1 (relative stereo)
MIC (Klebsiella aerogenes [1]): 125 µg/mL (≈ 306 µM) | inhibition zone (IZ) (Klebsiella aerogenes [3]): 18 mm | MIC (Staphylococcus aureus [4]): 125 µg/mL (≈ 306 µM) | inhibition of growth at 20 µg/mL (A549 [5]): 18.6% | MIC (Proteus vulgaris [6]): 62.5 µg/mL (≈ 153 µM) | inhibition of growth at 10 µg/mL (A549 [8]): 10.5% | inhibition zone (IZ) (Salmonella typhimurium [10]): 19 mm | inhibition zone (IZ) (Proteus vulgaris [11]): 22 mm | MIC (Staphylococcus aureus [12]): 250 µg/mL (≈ 612 µM) | inhibition zone (IZ) (Staphylococcus aureus [13]): 17 mm | inhibition of growth at 40 µg/mL (A549 [14]): 46.6% | MIC (Micrococcus luteus [15]): 250 µg/mL (≈ 612 µM) | inhibition zone (IZ) (Malassezia pachydermatis): 10 mm | inhibition zone (IZ) (Candida albicans): 10 mm | inhibition zone (IZ) (Micrococcus luteus [16]): 10 mm | MIC [25]: 250 µg/mL (≈ 612 µM) | inhibition zone (IZ) (Klebsiella pneumoniae [17]): 20 mm | MIC (Salmonella typhimurium [18]): 125 µg/mL (≈ 306 µM) | inhibition of growth at 5 µg/mL (A549 [19]): 3.7% | MIC (Klebsiella pneumoniae [26]): 62.5 µg/mL (≈ 153 µM) | MIC (Shigella flexneri [27]): 62.5 µg/mL (≈ 153 µM) | inhibition zone (IZ) (Staphylococcus aureus [20]): 13 mm | inhibition zone (IZ) (Shigella flexneri [21]): 23 mm | inhibition zone (IZ) [22]: 16 mm | inhibition of growth at 30 µg/mL (A549 [23]): 30.8% | inhibition of growth at 50 µg/mL (A549 [24]): 59.6%

N#CC1=C(N)C2(C(=O)c3ccccc3C2=O)[C@@H](c2ccc(Cl)cc2)[C@@H]2CCCCC=C12 (relative stereo)
MIC (Klebsiella aerogenes [1]): 125 µg/mL (≈ 291 µM) | MIC (Shigella flexneri [2]): 62.5 µg/mL (≈ 146 µM) | inhibition zone (IZ) (Klebsiella aerogenes [3]): 18 mm | MIC (Staphylococcus aureus [4]): 62.5 µg/mL (≈ 146 µM) | inhibition of growth at 20 µg/mL (A549 [5]): 47.5% | MIC (Proteus vulgaris [6]): 62.5 µg/mL (≈ 146 µM) | inhibition of growth at 10 µg/mL (A549 [8]): 28.1% | inhibition zone (IZ) (Salmonella typhimurium [10]): 18 mm | inhibition zone (IZ) (Proteus vulgaris [11]): 23 mm | MIC (Staphylococcus aureus [12]): 250 µg/mL (≈ 583 µM) | inhibition zone (IZ) (Staphylococcus aureus [13]): 21 mm | inhibition of growth at 40 µg/mL (A549 [14]): 62.4% | MIC (Micrococcus luteus [15]): 62.5 µg/mL (≈ 146 µM) | inhibition zone (IZ) (Malassezia pachydermatis): 12 mm | inhibition zone (IZ) (Candida albicans): 13 mm | inhibition zone (IZ) (Micrococcus luteus [16]): 21 mm | MIC [25]: 125 µg/mL (≈ 291 µM) | inhibition zone (IZ) (Klebsiella pneumoniae [17]): 17 mm | MIC (Salmonella typhimurium [18]): 125 µg/mL (≈ 291 µM) | inhibition of growth at 5 µg/mL (A549 [19]): 12.1% | MIC (Klebsiella pneumoniae [26]): 125 µg/mL (≈ 291 µM) | inhibition zone (IZ) (Staphylococcus aureus [20]): 13 mm | inhibition zone (IZ) (Shigella flexneri [21]): 22 mm | inhibition zone (IZ) [22]: 17 mm | inhibition of growth at 30 µg/mL (A549 [23]): 56.2% | inhibition of growth at 50 µg/mL (A549 [24]): 78.8%

Source: ChEMBL document CHEMBL3286367, “Synthesis of new class of spirocarbocycle derivatives by multicomponent domino reaction and their evaluation for antimicrobial, anticancer activity and molecular docking studies” (2014)
